Results as given in ChEMBL document CHEMBL2146365, “Design and synthesis of EGFR dimerization inhibitors and evaluation of their potential in the treatment of psoriasis” (Bioorg Med Chem, 2012).
Active and inactive are the calls of the source. No cut-off for these calls is given here.

Columns and labels:
[1] = system: HaCaT; test: Growth inhibition of human HaCaT cells after 72 hrs by neutral red uptake assay; type: functional
How it was run: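 Neutral red uptake assay over 72 h. Cells were seeded at 10,000 cells/well and attached overnight, then exposed to eight concentrations with six replicates (DMSO <1%). CCD-1106 were grown in keratinocyte SFM with supplements. HaCaT were grown in DMEM with 10% FBS and 2 mM L-glutamine. NHEK (pooled adult) were grown in keratinocyte growth medium with supplement. Values are means, n = 6, against the untreated control.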

[2] = Cytotoxicity against HPV-16 transformed human CCD-1106 cells assessed as cell viability after 24 hrs by MTT assay; type: functional; details: CCD-1106, 24 h, read-out: LD50 (the source's name)
How it was run: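 Cells were plated at 10,000/well, attached overnight, and exposed 6 or 24 h to eight drug concentrations with six in-plate replicates (DMSO <1%). MTT (0.5 mg/ml in PBS) was added for 2 h at 37 °C, then dissolved in 90% isopropanol/10% DMSO, and A590 was read. Values were corrected against untreated controls. LD₅₀ is reported as mean ± S.E.M., n = 3.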

[3] = Cytotoxicity against HPV-16 transformed human CCD-1106 cells assessed as LDH release after 24 hrs by CYTOX-96 assay; type: functional; details: CCD-1106, 24 h, read-out: LD50 (the source's name)
How it was run: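 LDH release was read with the CytoTox 96 kit following the kit protocol after 6 or 24 h drug exposure. Cells were seeded at 10,000/well and attached overnight. Eight concentrations were run with six in-plate replicates; DMSO was <1% in all wells, with medium-only blanks. LD₅₀ is reported as mean ± S.E.M., n = 6. CCD-1106 were grown in supplemented keratinocyte SFM; HaCaT in DMEM/10% FBS.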

[4] = system: HaCaT; test: Induction of apoptosis in human HaCaT cells assessed as late phase apoptotic/necrotic cells at 446 uM after 9 hrs by AnnexinV-FITC/propidium iodide based FACS flow cytometry; type: functional
How it was run: (§1)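 HaCaT cells at 10^6 cells/ml were attached overnight and exposed to vehicle, 111.6, 223.2 or 446 µM for 9 h. Cells were then trypsinized, washed in ice-cold PBS and stained with Annexin V-FITC/PI. FACScan analysis used FL1/FL2, 10,000 events per sample, scatter gating, and quadrants set with single-stain controls. Runs were in triplicate and results are means of two experiments.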

[5] = system: HaCaT; test: Induction of apoptosis in human HaCaT cells assessed as activation of caspase 3/7 at 55.8 uM after 12 hrs; type: functional, cell-based
How it was run: (§2)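 HaCaT cells were seeded at 10,000 cells/0.2 ml/well, attached overnight and exposed to compound (56–446 µM) for 12 h. Caspase-3/7 activity was measured with the Apo-ONE homogeneous kit, fluorescence 499/521 nm, in triplicate, with medium-only background wells. MTT viability was run in parallel. Results are means of two experiments, t-test against control.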

[6] = system: HaCaT; test: Induction of apoptosis in human HaCaT cells assessed as late phase apoptotic/necrotic cells at 223.2 uM after 9 hrs by AnnexinV-FITC/propidium iodide based FACS flow cytometry; type: functional; how it was run: as §1
[7] = system: HaCaT; test: Induction of apoptosis in human HaCaT cells assessed as viable cells at 446 uM after 12 hrs by MTT assay
[8] = molecular target: Epidermal growth factor receptor (Homo sapiens) (UniProt P00533); test: Inhibition of EGFR-mediated p38 phosphorylation in HPV-16 transformed human CCD-1106 cells at 116.8 uM after 30 mins by densitometric analysis; type: cell-based
How it was run: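 CCD-1106 cells were treated with compound for 30 min at 37 °C, then stimulated with EGF. Lysates were separated by SDS-PAGE, blotted to nitrocellulose and blocked in 3% BSA/NaTT. Blots were probed with p-ERK (E-4) or p-p38 (D-8) antibodies, detected by ECL and quantified by densitometry.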

[9] = molecular target: Epidermal growth factor receptor (Homo sapiens) (UniProt P00533); test: Inhibition of phosphorylated EGFR dimerization in HPV-16 transformed human CCD-1106 cells at 126.7 uM after 30 mins by densitometric analysis; type: cell-based
How it was run: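 CCD-1106 cells were exposed to compounds for 30 min at 37 °C, then stimulated with EGF 50 ng/mL for 10 min. They were cross-linked with 2 mM BS3 for 30 min at room temperature and quenched with Tris (pH 7.5). Lysates were run on SDS-PAGE and immunoblotted for phospho-EGFR (Tyr1173) and total EGFR. The ~340 kDa dimer band was quantified by densitometry against the no-inhibitor control.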

[10] = system: HaCaT; test: Induction of apoptosis in human HaCaT cells assessed as activation of caspase 3/7 after 12 hrs; type: functional, cell-based; how it was run: as §2
[11] = system: HaCaT; test: Induction of necrosis in human HaCaT cells after 12 hrs by electron microscopy; type: functional, cell-based

Sequence of Epidermal growth factor receptor (Homo sapiens) (P00533 whole entry): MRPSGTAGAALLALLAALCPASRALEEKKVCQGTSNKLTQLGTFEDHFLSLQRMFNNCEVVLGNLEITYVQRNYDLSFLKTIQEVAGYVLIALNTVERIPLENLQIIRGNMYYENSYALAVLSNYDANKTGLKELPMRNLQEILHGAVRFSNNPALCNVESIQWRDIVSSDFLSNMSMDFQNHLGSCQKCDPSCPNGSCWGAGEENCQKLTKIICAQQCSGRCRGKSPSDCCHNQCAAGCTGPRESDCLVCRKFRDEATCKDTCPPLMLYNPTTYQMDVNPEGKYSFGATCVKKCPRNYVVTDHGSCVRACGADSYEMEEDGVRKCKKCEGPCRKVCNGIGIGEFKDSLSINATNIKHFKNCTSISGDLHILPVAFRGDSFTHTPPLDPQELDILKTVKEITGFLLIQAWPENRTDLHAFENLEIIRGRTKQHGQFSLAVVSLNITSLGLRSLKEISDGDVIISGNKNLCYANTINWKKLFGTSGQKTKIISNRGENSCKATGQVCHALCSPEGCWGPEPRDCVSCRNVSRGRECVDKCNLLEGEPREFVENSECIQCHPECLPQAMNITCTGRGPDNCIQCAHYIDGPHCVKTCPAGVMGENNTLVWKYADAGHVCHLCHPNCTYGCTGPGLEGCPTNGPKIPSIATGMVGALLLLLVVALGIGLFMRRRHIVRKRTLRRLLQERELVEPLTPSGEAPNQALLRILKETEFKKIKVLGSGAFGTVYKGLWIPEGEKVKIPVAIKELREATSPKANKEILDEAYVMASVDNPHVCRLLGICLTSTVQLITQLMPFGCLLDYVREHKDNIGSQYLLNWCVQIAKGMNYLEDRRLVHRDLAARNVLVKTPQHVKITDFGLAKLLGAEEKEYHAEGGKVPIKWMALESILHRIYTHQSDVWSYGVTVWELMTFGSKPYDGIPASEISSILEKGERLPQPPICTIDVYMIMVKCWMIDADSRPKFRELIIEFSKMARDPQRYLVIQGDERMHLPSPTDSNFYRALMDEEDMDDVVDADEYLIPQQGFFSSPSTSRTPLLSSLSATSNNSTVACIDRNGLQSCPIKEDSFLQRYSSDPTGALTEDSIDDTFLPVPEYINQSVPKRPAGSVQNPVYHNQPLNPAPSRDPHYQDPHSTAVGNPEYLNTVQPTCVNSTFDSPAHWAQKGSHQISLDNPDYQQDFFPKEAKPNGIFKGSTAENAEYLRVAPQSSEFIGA

CCOc1cc(/C=N\Nc2nc3c(c(=O)n(C)c(=O)n3C)n2Cc2ccccc2)ccc1O
GI50 [1]: 22 µM | CC50 [2]: 112 µM | CC50 [3]: > 446 µM | Activity [4]: 15% | Activity [5]: Active | Activity [6]: 10% | viability at 446 µM [7]: 62% | inhibition [8]: 11% | inhibition [9]: 37% | Activity [10]: Dose-dependent effect | Activity [11]: inactive
